Assay results published in ChEMBL document CHEMBL1155196, “N-hydroxybenzimidazole inhibitors of the transcription factor LcrF in Yersinia: novel antivirulence agents” (J Med Chem, 2009).
Calls of active or inactive are those of the source. The rule behind the calls is not given here.

Key:
[1] = Inhibition of 6His-tagged Yersinia sp. LcrF binding to biotinylated double-stranded DNA by cell free-based chemiluminescence assay
In short: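 Biotinylated double-stranded DNA carrying LcrF sites (2 nM) captured on streptavidin plates and incubated with 6His-LcrF (20 nM) plus titrated inhibitor in Hepes/ammonium sulfate/KCl/EDTA buffer with 0.2% polysorbate 20 and 0.5% non-fat milk. After washing, anti-6His then HRP secondary antibody, chemiluminescence read-out. % inhibition against control wells, curve-fitted IC50; mostly mean of two independent experiments.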

J774.A1 [2] = test: Cytotoxicity against mouse J774A1 cells assessed as LDH release at 50 ug/mL after 18 hrs by colorimetric assay; format: cell-based; conditions: j774.a1, 18 h
J774.A1 [3] = test: Inhibition of Yersinia pseudotuberculosis YP3 pIB1 LcrF-mediated cytotoxicity against mouse J774A1 cells assessed as LDH release at 50 ug/mL after 18 hrs by colorimetric assay; format: cell-based; conditions: Yersinia pseudotuberculosis YPIII
In short: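 J774A.1 macrophages plated at 2 × 10^4 per well the day before. Y. pseudotuberculosis YPIIIpIB1 grown in 2-YT with 20 mM MgCl2 and 20 mM sodium oxalate, 90 min at 26 °C then 90 min at 37 °C. Infection at MOI 5–10 in DMEM, 2 h at 37 °C, 5% CO2. Gentamicin 50 μg/mL added, then ~18 h. Compound at 50 μg/mL in both culture and wells; vehicle DMSO/0.4% ethanolamine. LDH release measured colorimetrically, expressed as % of wild-type vehicle cytotoxicity.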

Escherichia coli = test: Antimicrobial activity against Escherichia coli ATCC 25922 after 18 to 24 hrs by CLSI microdilution test; format: functional
[4] = Inhibition of Salmonella sp. SlyA binding to DNA
In short: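 Same format as the LcrF ELISA-type assay. Biotinylated double-stranded DNA carrying the binding sequence was captured on streptavidin-coated wells with His-tagged SlyA and titrated inhibitor. Buffer was 20 mM Hepes, 10 mM ammonium sulfate, 30 mM KCl, 1 mM EDTA, 0.2% polysorbate 20 and 0.5% non-fat milk. After washing, bound complex was detected with anti-6His then HRP secondary and chemiluminescence. IC50 came from dose-response fits against control wells.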

[5] = tested on: Yersinia pseudotuberculosis; test: Antimicrobial activity against Yersinia pseudotuberculosis after 18 to 24 hrs by CLSI microdilution test; format: functional
[6] = molecular target: T1, HTH-type transcriptional regulator ExsA (Pseudomonas aeruginosa (strain ATCC 15692 / PAO1 / 1C / PRS 101 / LMG12228), UniProt P26993); test: Inhibition of Pseudomonas aeruginosa ExsA binding to DNA
T1 sequence (P26993 whole entry): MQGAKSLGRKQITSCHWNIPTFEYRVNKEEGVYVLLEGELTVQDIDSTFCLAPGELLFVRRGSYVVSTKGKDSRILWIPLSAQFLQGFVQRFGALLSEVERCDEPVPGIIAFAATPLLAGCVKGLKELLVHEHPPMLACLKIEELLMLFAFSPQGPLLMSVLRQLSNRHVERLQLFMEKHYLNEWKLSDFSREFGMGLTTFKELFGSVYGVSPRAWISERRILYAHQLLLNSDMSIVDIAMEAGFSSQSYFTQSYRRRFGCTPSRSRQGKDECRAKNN
In short: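 ExsA-DNA binding run like the LcrF plate assay: immobilised biotinylated DNA, His-tagged regulator, titrated inhibitor, washing, anti-6His/HRP chemiluminescent detection, % inhibition against control wells, curve-fitted IC50.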

Staphylococcus aureus = test: Antimicrobial activity against Staphylococcus aureus RN450 after 18 to 24 hrs by CLSI microdilution test; format: functional
Nucleic Acid = test: Binding affinity to supercoiled Escherichia coli pET-15b DNA after 30 mins by agarose gel electrophoresis assay; format: nucleic-acid assay
In short: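 Nonspecific DNA binding: compounds diluted to 1 mg/mL in DMSO with 0.4% ethanolamine, then added 1:10 (final 100 μg/mL) to 100 ng supercoiled pET-15b plasmid in 20 mM Hepes pH 7.6, 10 mM ammonium sulfate, 30 mM KCl, 1 mM EDTA, 0.2% polysorbate-20; 30 min room temperature; 0.8% agarose gel, ethidium bromide stain; migration shift scored; vehicle control.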

Row | SMILES | IC50 [1] | Activity (J774.A1 [2]) | further results
1 | O=C(/C=C/c1ccc(C(F)(F)F)cc1)Nc1ccc(-c2nc3ccc([N+](=O)[O-])cc3n2O)cc1 | 6.4 µM | Non-toxic | –
2 | O=C(/C=C/c1ccccc1)Nc1ccc(-c2nc3ccc([N+](=O)[O-])cc3n2O)cc1 | 6.9 µM | Non-toxic | –
3 | O=C(Nc1ccc(-c2nc3ccc([N+](=O)[O-])cc3n2O)cc1)c1ccc(F)cc1 | 17.7 µM | Non-toxic | –
4 | CCOc1cc2nc(-c3ccc(NC(=O)/C=C/c4ccc(F)cc4)cc3)n(O)c2cc1[N+](=O)[O-] | 17.1 µM | Non-toxic | Activity (J774.A1 [3]): Active
5 | COc1ccc(/C=C/C(=O)Nc2ccc(-c3nc4ccc([N+](=O)[O-])cc4n3O)cc2)cc1 | 8 µM | Non-toxic | Activity (J774.A1 [3]): Active; MIC (Escherichia coli): > 64 µg/mL; IC50 [4]: > 55.2 µM; MIC [5]: > 64 µg/mL; IC50 [6]: 5.9 µM; MIC (Staphylococcus aureus): > 64 µg/mL
6 | O=C(Cc1ccc(F)cc1)Nc1ccc(-c2nc3ccc([N+](=O)[O-])cc3n2O)cc1 | > 58.4 µM | Non-toxic | –
7 | COc1ccc(/C=C/C(=O)Nc2ccc(-c3nc4ccc([N+](=O)[O-])cc4n3O)cc2)c(OC)c1 | 38.5 µM | Non-toxic | –
8 | O=C(/C=C/c1ccc(F)cc1)Nc1ccc(-c2nc3ccc([N+](=O)[O-])cc3n2O)c(F)c1 | 6.5 µM | Non-toxic | –
9 | CC(C)c1ccc(/C=C/C(=O)Nc2ccc(-c3nc4ccc([N+](=O)[O-])cc4n3O)cc2)cc1 | > 50.9 µM | Non-toxic | –
10 | O=C(/C=C/c1ccc(F)c(F)c1)Nc1ccc(-c2nc3ccc([N+](=O)[O-])cc3n2O)cc1 | 14.5 µM | Non-toxic | Activity (J774.A1 [3]): Active
11 | O=C(NCc1ccc(-c2nc3ccc([N+](=O)[O-])cc3n2O)cc1)c1ccc(F)cc1 | > 58.4 µM | Non-toxic | –
12 | CC(=O)c1ccc2nc(-c3ccc(NC(=O)/C=C/c4ccc(F)cc4)cc3)n(O)c2c1 | 39.4 µM | Non-toxic | –
13 | O=C(/C=C/c1ccc(F)cc1F)Nc1ccc(-c2nc3ccc([N+](=O)[O-])cc3n2O)cc1 | 5 µM | Non-toxic | –
14 | O=C(/C=C/c1ccc(F)cc1)Nc1ccc(-c2nc3ccc(-n4ccnc4)cc3n2O)cc1 | 37.3 µM | Non-toxic | –
15 | O=C(/C=C/c1ccc(F)cc1)Nc1ccc(-c2nc3ccc(C(=O)O)cc3n2O)cc1 | 38.5 µM | Non-toxic | –
16 | O=C(/C=C/c1ccc(F)cc1)Nc1ccc(-c2nc3ccncc3n2O)cc1 | > 54.8 µM | Non-toxic | –
17 | CN1CCN(CCOc2cc3nc(-c4ccc(NC(=O)/C=C/c5ccc(F)cc5)cc4)n(O)c3cc2[N+](=O)[O-])CC1 | – | Non-toxic | IC50 (Nucleic Acid): 3.1 µM
18 | O=C(/C=C/c1ccc(-c2c[nH]cn2)cc1)Nc1ccc(-c2nc3ccc([N+](=O)[O-])cc3n2O)cc1 | > 44.8 µM | Non-toxic | –
19 | O=C(/C=C/c1ccc(F)cc1)Nc1ccc(-c2nc3ccc([N+](=O)[O-])cc3n2O)cn1 | 7.4 µM | Non-toxic | –
20 | COc1ccccc1/C=C/C(=O)Nc1ccc(-c2nc3ccc([N+](=O)[O-])cc3n2O)cc1 | 20.9 µM | Non-toxic | –
21 | O=C(/C=C/c1ccc(F)cc1)Nc1ccc(-c2nc3cc(F)c([N+](=O)[O-])cc3n2O)cc1 | 26.6 µM | Non-toxic | –
22 | CN(C)c1ccc(/C=C/C(=O)Nc2ccc(-c3nc4ccc([N+](=O)[O-])cc4n3O)cc2)cc1 | 16.9 µM | Non-toxic | –

Row | SMILES | IC50 [1] | Activity (J774.A1 [2]) | further results
23 | Cc1cc2nc(-c3ccc(NC(=O)/C=C/c4ccc(F)cc4)cc3)n(O)c2cc1[N+](=O)[O-] | 7.6 µM | Non-toxic | Activity (J774.A1 [3]): Active; MIC (Escherichia coli): > 64 µg/mL; IC50 [4]: > 52 µM; MIC [5]: > 64 µg/mL; IC50 [6]: 6.7 µM; MIC (Staphylococcus aureus): > 64 µg/mL
24 | O=C(/C=C/c1ccc(F)cc1)Nc1ccc(-c2nc3ccc(C(F)(F)F)cc3n2O)cc1 | 59.7 µM | Non-toxic | –
25 | Cc1cc(-c2nc3ccc([N+](=O)[O-])cc3n2O)ccc1NC(=O)/C=C/c1ccc(F)cc1 | 25.3 µM | Non-toxic | –
26 | O=C(/C=C/c1ccc(F)cc1)NCc1ccc(-c2nc3ccc([N+](=O)[O-])cc3n2O)cc1 | 14 µM | Non-toxic | –
27 | CS(=O)(=O)c1ccc2nc(-c3ccc(NC(=O)/C=C/c4ccc(F)cc4)cc3)n(O)c2c1 | 87.4 µM | Non-toxic | –
28 | N#Cc1ccc(/C=C/C(=O)Nc2ccc(-c3nc4ccc([N+](=O)[O-])cc4n3O)cc2)cc1 | 16.4 µM | Non-toxic | Activity (J774.A1 [3]): Active
29 | O=C(/C=C/c1ccc(F)cc1)Nc1ccc(-c2nc3ccc(Cl)cc3n2O)cc1 | > 100 µM | Non-toxic | –
30 | O=C(/C=C/c1ccc(F)cc1)Nc1ccc(-c2nc3ccc(-n4cccn4)cc3n2O)cc1 | 53.7 µM | Non-toxic | –
31 | CN(C)CCN(C)c1cc2nc(-c3ccc(NC(=O)/C=C/c4ccc(F)cc4)cc3)n(O)c2cc1[N+](=O)[O-] | – | Non-toxic | IC50 (Nucleic Acid): 3.3 µM
32 | O=C(/C=C/c1ccc(F)cc1)Nc1ccc(-c2nc3ccc([N+](=O)[O-])cc3n2O)nc1 | 10.8 µM | Non-toxic | Activity (J774.A1 [3]): inactive
33 | O=C(/C=C/c1ccc(F)cc1)Nc1ccc(-c2nc3ccc(F)cc3n2O)cc1 | > 100 µM | Non-toxic | –
34 | O=C(/C=C/c1ccc(F)cc1)Nc1ccc(-c2nc3ccc([N+](=O)[O-])cc3n2O)cc1F | 20.7 µM | Non-toxic | –
35 | Cc1ccc(/C=C/C(=O)Nc2ccc(-c3nc4ccc([N+](=O)[O-])cc4n3O)cc2)cc1 | 0.8 µM | Non-toxic | Activity (J774.A1 [3]): inactive
36 | CN(C)c1cc2nc(-c3ccc(NC(=O)/C=C/c4ccc(F)cc4)cc3)n(O)c2cc1[N+](=O)[O-] | 66 µM | Non-toxic | –
37 | O=C(/C=C/c1ccc(F)cc1)Nc1ccc(-c2nc3ccc([N+](=O)[O-])cc3n2O)cc1 | 3.9 µM | Non-toxic | Activity (J774.A1 [3]): Active; MIC (Escherichia coli): > 64 µg/mL; IC50 [4]: > 53.8 µM; MIC [5]: > 64 µg/mL; IC50 [6]: 3.5 µM; MIC (Staphylococcus aureus): > 64 µg/mL
38 | O=C(/C=C/c1ccc(O)cc1)Nc1ccc(-c2nc3ccc([N+](=O)[O-])cc3n2O)cc1 | > 57 µM | Non-toxic | –
39 | O=C(/C=C/c1ccc(-n2cnnc2)cc1)Nc1ccc(-c2nc3ccc([N+](=O)[O-])cc3n2O)cc1 | 35.7 µM | Non-toxic | –
40 | O=C(/C=C/c1ccc(F)cc1)Nc1ccc(-c2nc3ccccc3n2O)cc1 | > 100 µM | Non-toxic | –
41 | COc1cc(NC(=O)/C=C/c2ccc(F)cc2)ccc1-c1nc2ccc([N+](=O)[O-])cc2n1O | 13.5 µM | Non-toxic | –
42 | O=C(CCc1ccc(F)cc1)Nc1ccc(-c2nc3ccc([N+](=O)[O-])cc3n2O)cc1 | > 53.5 µM | Non-toxic | –
43 | N#Cc1ccc2nc(-c3ccc(NC(=O)/C=C/c4ccc(F)cc4)cc3)n(O)c2c1 | 8.3 µM | Non-toxic | –
